This is an account of results in PMC10691213 (Proceedings of the National Academy of Sciences of the …, 2023).

The test system of experiment [1] is HEK293T cells. It is filed as cell-based, human. To be noted: 500 nM anisomycin 1 h. The gist of the method:
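HEK293T cells were transiently transfected (polyethyleneimine) with FLAG-MLXIPL or TACC1 plasmid. Where indicated, cells were pre-treated with 50 μM SB203580 for 1 h at 37 °C, then given 500 nM anisomycin or 0.001% DMSO vehicle for 1 h at 37 °C. Lysates were clarified and equal protein (BCA) resolved on 5% gels with […] Phos-tag plus 50 μM MnCl2, or by standard SDS-PAGE, then immunoblotted.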

Experiment [2] concerns HEK293T cells. Kind of experiment: MS analysis of TACC1 / MLXIPL phosphopeptides isolated from HEK293T cells. It is filed as cell-based, human. Conditions: serum-starved, 500 nM trametinib pre-treatment 1 h, EGF 5 min.

With `COc1ccc(C[C@H]2NC[C@H](O)[C@H]2OC(C)=O)cc1` [Anisomycin, anisomycin], the “phosphorylation of TACC1 (mobility shift)” value with HEK293T cells [1] is given as “did not induce phosphorylation”. On to `C[S+]([O-])c1ccc(-c2nc(-c3ccncc3)c(-c3ccc(F)cc3)[nH]2)cc1` (stereo not drawn) [SB203580], for which, in the experiment on HEK293T cells [1] (50 μM SB203580 pre-treatment 1 h), the “anisomycin-induced MLXIPL phosphorylation (mobility shift)” value was “partly dependent on p38α/β”. Regarding `CC(=O)Nc1cccc(-n2c(=O)n(C3CC3)c(=O)c3c(Nc4ccc(I)cc4F)n(C)c(=O)c(C)c32)c1` [trametinib], the “EGF-stimulated TACC1 Ser231 phosphorylation” value with HEK293T cells [2] is listed as “blocked”.
